Reference: ChEMBL document CHEMBL1671716, “Antimicrobial susceptibility patterns for recent clinical isolates of anaerobic bacteria in South Korea” (2010)

What was measured:
Finegoldia magna [1] = test: Antimicrobial activity against Finegoldia magna assessed as percent susceptible isolates after 48 hrs by agar dilution method; assay type: functional
In short: (§1)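 CLSI agar dilution (M11-A7); inoculum 10^5 CFU applied by replicator; plates incubated anaerobically 48 h at 37°C. For piperacillin-tazobactam, tazobactam held constant at 4 μg/ml.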

Clostridioides difficile = test: Antimicrobial activity against Clostridium difficile assessed as percent susceptible isolates after 48 hrs by agar dilution method; assay type: functional
Finegoldia magna [2] = test: Antimicrobial activity against Finegoldia magna assessed as percent resistant isolates after 48 hrs by agar dilution method; assay type: functional
In short: (§2)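 CLSI agar dilution on recent Korean clinical anaerobe isolates. Inoculum 10^5 CFU per spot by replicator. Plates incubated in an anaerobic chamber at 37°C for 48 h. For piperacillin plus tazobactam, tazobactam was held constant at 4 μg/ml. Resistance and susceptibility rates derived from MICs.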

Bacteroides fragilis [3] = test: Antimicrobial activity against Bacteroides fragilis assessed as percent susceptible isolates after 48 hrs by agar dilution method; assay type: functional
Actinomyces naeslundii [4] = test: Antimicrobial activity against Actinomyces naeslundii assessed as percent resistant isolates after 48 hrs by agar dilution method; assay type: functional; in short: as §2
Schaalia odontolytica [5] = test: Antimicrobial activity against Actinomyces odontolyticus assessed as percent susceptible isolates after 48 hrs by agar dilution method; assay type: functional
Eubacterium sp. = test: Antimicrobial activity against Eubacterium sp. assessed as percent susceptible isolates after 48 hrs by agar dilution method; assay type: functional; in short: as §1
Fusobacterium mortiferum = test: Antimicrobial activity against Fusobacterium mortiferum after 48 hrs by agar dilution method; assay type: functional; in short: as §1
[6] = tested on: Porphyromonas asaccharolytica; test: Antimicrobial activity against Porphyromonas asaccharolytica after 48 hrs by agar dilution method; assay type: functional; in short: as §1
Anaerococcus prevotii = test: Antimicrobial activity against Anaerococcus prevotii assessed as percent susceptible isolates after 48 hrs by agar dilution method; assay type: functional
[7] = tested on: Bifidobacterium adolescentis; test: Antimicrobial activity against Bifidobacterium adolescentis after 48 hrs by agar dilution method; assay type: functional
In short: (§3)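 MICs on clinical anaerobe isolates by the CLSI agar dilution method. Inoculum of 10^5 CFU applied with a Steers replicator. Plates incubated 48 h at 37°C in an anaerobic chamber.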

Fusobacterium necrogenes = test: Antimicrobial activity against Fusobacterium necrogenes after 48 hrs by agar dilution method; assay type: functional; in short: as §1
Prevotella bivia = test: Antimicrobial activity against Prevotella bivia after 48 hrs by agar dilution method; assay type: functional; in short: as §1
[8] = tested on: Peptoniphilus asaccharolyticus; test: Antimicrobial activity against Peptoniphilus asaccharolyticus assessed as percent susceptible isolates after 48 hrs by agar dilution method; assay type: functional; in short: as §1
[9] = tested on: Bacteroides thetaiotaomicron; test: Antimicrobial activity against Bacteroides thetaiotaomicron after 48 hrs by agar dilution method; assay type: functional; in short: as §3
Eggerthella lenta = test: Antimicrobial activity against Eubacterium lentum assessed as percent resistant isolates after 48 hrs by agar dilution method; assay type: functional; in short: as §2
Schaalia meyeri = test: Antimicrobial activity against Actinomyces meyeri after 48 hrs by agar dilution method; assay type: functional; in short: as §3
Actinomyces naeslundii [10] = test: Antimicrobial activity against Actinomyces naeslundii after 48 hrs by agar dilution method; assay type: functional; in short: as §3
Bacteroides ovatus = test: Antimicrobial activity against Bacteroides ovatus assessed as percent susceptible isolates after 48 hrs by agar dilution method; assay type: functional
[11] = tested on: Parabacteroides distasonis; test: Antimicrobial activity against Bacteroides distasonis assessed as percent susceptible isolates after 48 hrs by agar dilution method; assay type: functional
[12] = tested on: Peptoniphilus asaccharolyticus; test: Antimicrobial activity against Peptoniphilus asaccharolyticus assessed as percent resistant isolates after 48 hrs by agar dilution method; assay type: functional; in short: as §2
Prevotella buccae = test: Antimicrobial activity against Prevotella buccae assessed as percent resistant isolates after 48 hrs by agar dilution method; assay type: functional, Segatella buccae; in short: as §2
Phocaeicola vulgatus [13] = test: Antimicrobial activity against Bacteroides vulgatus after 48 hrs by agar dilution method; assay type: functional; in short: as §3
Prevotella intermedia = test: Antimicrobial activity against Prevotella intermedia assessed as percent resistant isolates after 48 hrs by agar dilution method; assay type: functional; in short: as §2
Phocaeicola vulgatus [14] = test: Antimicrobial activity against Bacteroides vulgatus assessed as percent resistant isolates after 48 hrs by agar dilution method; assay type: functional; in short: as §2
Hoylesella oralis = test: Antimicrobial activity against Prevotella oralis after 48 hrs by agar dilution method; assay type: functional; in short: as §1
Schaalia odontolytica [15] = test: Antimicrobial activity against Actinomyces odontolyticus after 48 hrs by agar dilution method; assay type: functional; in short: as §3
[16] = tested on: Parabacteroides distasonis; test: Antimicrobial activity against Bacteroides distasonis assessed as percent resistant isolates after 48 hrs by agar dilution method; assay type: functional; in short: as §2
Bacteroides caccae = test: Antimicrobial activity against Bacteroides caccae assessed as percent resistant isolates after 48 hrs by agar dilution method; assay type: functional; in short: as §2
Bacteroides fragilis [17] = test: Antimicrobial activity against Bacteroides fragilis after 48 hrs by agar dilution method; assay type: functional; in short: as §3

CO[C@@]1(NC(=O)Cc2cccs2)C(=O)N2C(C(=O)O)=C(COC(N)=O)CS[C@@H]21 [CEFOXITIN]
2 mg/L: MIC50 [7] | MIC50 (Schaalia meyeri) | MIC50 (Actinomyces naeslundii [10]) | MIC50 (Schaalia odontolytica [15])
79%: Activity (Bacteroides fragilis [3])
25%: Activity (Bacteroides ovatus) | Activity [11]
0.06 mg/L: MIC (Fusobacterium mortiferum) | MIC [6] | MIC (Fusobacterium necrogenes)
1 mg/L: MIC50 (Prevotella bivia) | MIC50 (Hoylesella oralis)
16 mg/L: MIC90 [7] | MIC90 (Schaalia meyeri) | MIC90 (Actinomyces naeslundii [10]) | MIC90 (Schaalia odontolytica [15]) | MIC50 (Bacteroides fragilis [17])
100%: Activity (Finegoldia magna [1]) | Activity (Anaerococcus prevotii) | Activity [8]
0%: Activity (Clostridioides difficile) | Activity (Finegoldia magna [2]) | Activity (Actinomyces naeslundii [4]) | Activity (Eggerthella lenta) | Activity [12] | Activity (Prevotella buccae) | Activity (Prevotella intermedia)
92%: Activity (Schaalia odontolytica [5]) | Activity (Eubacterium sp.)
7%: Activity (Phocaeicola vulgatus [14]) | Activity [16] | Activity (Bacteroides caccae)
32 mg/L: MIC90 (Prevotella bivia) | MIC50 [9] | MIC90 [9] | MIC50 (Phocaeicola vulgatus [13]) | MIC90 (Phocaeicola vulgatus [13]) | MIC90 (Hoylesella oralis) | MIC90 (Bacteroides fragilis [17])

O=C(N[C@H](CO)[C@H](O)c1ccc([N+](=O)[O-])cc1)C(Cl)Cl [CHLORAMPHENICOL]
1 mg/L: MIC [7] | MIC50 [7] | MIC (Schaalia meyeri) | MIC50 (Schaalia meyeri) | MIC (Actinomyces naeslundii [10]) | MIC50 (Actinomyces naeslundii [10]) | MIC (Schaalia odontolytica [15]) | MIC50 (Schaalia odontolytica [15])
83%: Activity (Clostridioides difficile)
93%: Activity (Anaerococcus prevotii)
92%: Activity (Schaalia odontolytica [5]) | Activity (Eubacterium sp.)
98%: Activity (Bacteroides fragilis [3]) | Activity (Bacteroides ovatus) | Activity [11]
8 mg/L: MIC90 (Prevotella bivia) | MIC90 [9] | MIC90 (Phocaeicola vulgatus [13]) | MIC90 (Hoylesella oralis)
100%: Activity (Finegoldia magna [1]) | Activity [8]
0.13 mg/L: MIC (Fusobacterium mortiferum) | MIC [6] | MIC (Fusobacterium necrogenes)
4 mg/L: MIC50 (Prevotella bivia) | MIC [9] | MIC50 [9] | MIC (Phocaeicola vulgatus [13]) | MIC50 (Phocaeicola vulgatus [13]) | MIC50 (Hoylesella oralis) | MIC50 (Bacteroides fragilis [17]) | MIC90 (Bacteroides fragilis [17])
2 mg/L: MIC90 [7] | MIC90 (Schaalia meyeri) | MIC90 (Actinomyces naeslundii [10]) | MIC90 (Schaalia odontolytica [15])
0%: Activity (Finegoldia magna [2]) | Activity (Actinomyces naeslundii [4]) | Activity (Eggerthella lenta) | Activity [12] | Activity (Prevotella buccae) | Activity (Prevotella intermedia) | Activity (Phocaeicola vulgatus [14]) | Activity [16] | Activity (Bacteroides caccae)
